Tests used:
DU-145 = assay: Cytotoxicity against human DU145 cells after 48 hrs by SRB assay; format: functional, cell-based; conditions: Homo sapiens, DU-145, 48 h; for GI50: read-out: GI50; for CC50: read-out: LC50 (the source's name)
Procedure, shortened: (§1)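 Cells grown in RPMI 1640 with 10% FBS and penicillin/streptomycin at 37 °C and 5% CO₂, trypsinized, then seeded at 5 × 10³/well. After 18 h drug-free attachment, samples in DMSO/EtOH/PBS (0.5:0.5:99) were added for 48 h continuous exposure. Cells were fixed with cold TCA (1 h, 4 °C) and stained with SRB (10 min). Tris-solubilized stain read at 490 nm. Triplicate wells, mean ± SD; GI₅₀ derived.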

LNCaP = assay: Cytotoxicity against human LNcaP cells after 48 hrs by SRB assay; format: functional; conditions: for CC50: read-out: LC50 (the source's name); procedure, shortened: as §1
[1] = Cytotoxicity against human IGROV cells after 48 hrs by SRB assay; format: functional; conditions: for CC50: read-out: LC50 (the source's name); procedure, shortened: as §1
[2] = Cytotoxicity against human IGROV-ET cells after 48 hrs by SRB assay; format: functional; conditions: for CC50: read-out: LC50 (the source's name); procedure, shortened: as §1
SK-BR-3 = assay: Cytotoxicity against human SKBR3 cells after 48 hrs by SRB assay; format: functional; conditions: SK-BR-3, 48 h; for GI50: read-out: GI50; for CC50: read-out: LC50 (the source's name); procedure, shortened: as §1
SK-MEL-28 = assay: Cytotoxicity against human SK-MEL-28 cells after 48 hrs by SRB assay; format: functional, cell-based; conditions: Homo sapiens, SK-MEL-28, 48 h; for GI50: read-out: GI50; for CC50: read-out: LC50 (the source's name); procedure, shortened: as §1
A549 = assay: Cytotoxicity against human A549 cells after 48 hrs by SRB assay; format: functional, cell-based; conditions: Homo sapiens, A549, 48 h; procedure, shortened: as §1
K562 = assay: Cytotoxicity against human K562 cells after 48 hrs by SRB assay; format: functional; conditions: K562, 48 h; for CC50: read-out: LC50 (the source's name); procedure, shortened: as §1
PANC-1 = assay: Cytotoxicity against human PANC1 cells after 48 hrs by SRB assay; format: functional; conditions: PANC-1, 48 h; for CC50: read-out: LC50 (the source's name); procedure, shortened: as §1
HT-29 = assay: Cytotoxicity against human HT29 cells after 48 hrs by SRB assay; format: functional, cell-based; conditions: Homo sapiens, HT-29, 48 h; for CC50: read-out: LC50 (the source's name); procedure, shortened: as §1
LoVo [3] = assay: Cytotoxicity against human LoVo cells after 48 hrs by SRB assay; format: functional; conditions: for CC50: read-out: LC50 (the source's name)
LoVo [4] = assay: Cytotoxicity against human doxorubicin resistant LoVo cells after 48 hrs by SRB assay; format: functional; conditions: for CC50: read-out: LC50 (the source's name); procedure, shortened: as §1
HeLa = assay: Cytotoxicity against human HeLa cells after 48 hrs by SRB assay; format: functional; conditions: for CC50: read-out: LC50 (the source's name); procedure, shortened: as §1
[5] = Cytotoxicity against human HeLa-APL cells after 48 hrs by SRB assay; format: functional; procedure, shortened: as §1

SMILES	TGI (DU-145) [nM]	GI50 (DU-145) [nM]	CC50 (DU-145) [nM]	CC50 (LNCaP) [nM]	CC50 [1] [nM]	CC50 [2] [nM]	TGI (SK-BR-3) [nM]	GI50 (SK-BR-3) [nM]	CC50 (SK-BR-3) [nM]	CC50 (SK-MEL-28) [nM]	LC50 (A549) [nM]	GI50 (K562) [nM]	TGI (K562) [nM]	CC50 (K562) [nM]	CC50 (PANC-1) [nM]	CC50 (HT-29) [nM]	CC50 (LoVo [3]) [nM]	CC50 (LoVo [4]) [nM]	CC50 (HeLa) [nM]	GI50 [5] [nM]	further results
C/C=C1\NC(=O)[C@H](Cc2ccccc2)NC(=O)[C@@H](C(C)C)NC(=O)[C@@H]([C@H](C)CC)NC(=O)[C@H](NC(=O)[C@H](NC(=O)[C@H](CCCN)NC(=O)[C@H]2CCCN2C(=O)[C@H](NC(=O)[C@H](CCC2CCCCC2)NC(=O)[C@@H](NC(=O)[C@@H](CC2CCCCC2)NC(=O)CCCC(C)C)[C@@H](C)O)C(C)C)[C@H](C)CC)[C@H](C)OC(=O)[C@H](C(C)C)NC1=O	2550	3300	1350	1380	7300	968	1690	2060	703	1490	1670	1790	1790	1790	1640	2490	3220	9670	1770	4340	TGI (SK-MEL-28): 3090 nM; GI50 (SK-MEL-28): 3180 nM; TGI (A549): 3240 nM; GI50 (A549; read-out: GI50): 3600 nM; GI50 (HT-29): 2900 nM; TGI (HT-29): 2700 nM; GI50 (LoVo [3]): 2810 nM; TGI (LoVo [3]): 3010 nM; GI50 (LoVo [4]): 1210 nM; TGI (LoVo [4]): 1530 nM; GI50 (HeLa): 2950 nM; TGI (HeLa): 3510 nM; LC50 (concentration giving 50% net cell kill) [5]: 1660 nM; TGI [5]: 3500 nM
C/C=C1\NC(=O)[C@H](Cc2ccccc2)NC(=O)[C@@H](C(C)C)NC(=O)[C@@H]([C@H](C)CC)NC(=O)[C@H](NC(=O)[C@H](NC(=O)[C@H](CCCN)NC(=O)[C@H]2CCCN2C(=O)[C@H](NC(=O)[C@@H](NC(=O)[C@@H](NC(=O)[C@@H](CCCN)NC(=O)CCCC(C)C)[C@@H](C)O)C(C)C)C(C)C)[C@H](C)CC)[C@H](C)OC(=O)[C@H](C(C)C)NC1=O	1270	1160	1170	950	382	559	1770	1720	907	1160	3840	877	1120	1910	1760	4270	330	296	1030	1100	GI50 (LNCaP): 853 nM; TGI (LNCaP): 1170 nM; GI50 [1]: 630 nM; GI50 ([1]; read-out: GI50): 1130 nM; GI50 [2]: 806 nM; GI50 ([2]; read-out: GI50): 103 nM; TGI (SK-MEL-28): 1150 nM; GI50 (SK-MEL-28): 1140 nM; GI50 (A549): 888 nM; GI50 (A549; read-out: GI50): 747 nM; GI50 (PANC-1): 1420 nM; TGI (PANC-1): 1240 nM; GI50 (HeLa): 1370 nM; TGI (HeLa): 1400 nM; LC50 (concentration giving 50% net cell kill) [5]: 965 nM; TGI [5]: 1070 nM
C/C=C1\NC(=O)[C@H](Cc2ccccc2)NC(=O)[C@@H](C(C)C)NC(=O)[C@@H]([C@H](C)CC)NC(=O)[C@H](NC(=O)[C@H](NC(=O)[C@H](CCCN)NC(=O)[C@H]2CCCN2C(=O)[C@H](NC(=O)[C@@H](NC(=O)[C@@H](NC(=O)[C@H](NC(=O)CC[C@@H](C)CC)C(C)C)[C@@H](C)O)C(C)C)C(C)C)[C@H](C)CC)[C@H](C)OC(=O)[C@H](C(C)C)NC1=O	2200	1690	347	2030	1220	975	462	539	395	1670	1320	2070	3760	2560	2200	2060	321	1040	1070	1280	TGI [1]: 1020 nM; GI50 ([1]; read-out: GI50): 827 nM; GI50 [2]: 584 nM; GI50 ([2]; read-out: GI50): 550 nM; GI50 (HT-29): 730 nM; TGI (HT-29): 1020 nM; GI50 (LoVo [3]): 397 nM; TGI (LoVo [3]): 385 nM; GI50 (LoVo [4]): 249 nM; TGI (LoVo [4]): 250 nM; LC50 (concentration giving 50% net cell kill) [5]: 1140 nM; TGI [5]: 1200 nM

Reference: ChEMBL document CHEMBL1156597, “Structure-activity relationship of kahalalide F synthetic analogues” (J Med Chem, 2008)
